Data reported in ChEMBL document CHEMBL1122383, “Potential tissue-imaging agents: 23-(trimethyl [117mSn]stannyl)-24-nor-5 alpha-cholan-3 beta-ol” (J Med Chem, 1983).

Key:
Homo sapiens [1] = organism: Homo sapiens; assay: Adsorbed radiation dose value was calculated to human adrenal; assay type: functional
In short: (§1)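 Human absorbed dose (rd/mCi) estimated from rat tissue distribution data re-expressed as percent kilogram dose per gram. Fraction of injected dose per human organ = (% kg dose/g × organ weight)/(kg body weight of man × 100). Cumulated activities were derived from these fractions and organ half-times, then combined with Sn-117m S values (rd/μCi-h).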

Homo sapiens [2] = organism: Homo sapiens; assay: Adsorbed radiation dose value was calculated to human liver; assay type: functional; in short: as §1
Homo sapiens [3] = organism: Homo sapiens; assay: Adsorbed radiation dose value was calculated to human lungs; assay type: functional; in short: as §1
Homo sapiens [4] = organism: Homo sapiens; assay: Adsorbed radiation dose value was calculated to human ovaries; assay type: functional, Female gonad; in short: as §1
Homo sapiens [5] = organism: Homo sapiens; assay: Adsorbed radiation dose value was calculated to human spleen; assay type: functional; in short: as §1
Homo sapiens [6] = organism: Homo sapiens; assay: Adsorbed radiation dose value was calculated to human total body; assay type: functional; in short: as §1
Homo sapiens [7] = organism: Homo sapiens; assay: Adsorbed radiation dose value was calculated to human body; assay type: functional, organism-based
In short: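 Rat tissue distribution data were converted to percent kilogram dose per gram. The fraction of injected dose in each human organ was taken as (% kg dose/g × organ weight)/(kg body weight × 100). Cumulated activities came from these fractions and organ half-times. Sn-117m S values (rd/µCi-h) then gave the absorbed dose in rd/mCi.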

Rattus norvegicus [8] = assay: Adrenal Uptake was determined on day1 after iv administration into rat; assay type: functional, organism-based
In short: (§2)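 The tin-117m-labeled steroid was injected intravenously into female rats. Adrenal glands were taken at the stated day after injection, up to 21 days. Radioactivity was reported as percent of injected dose, given as the mean and range.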

Rattus norvegicus [9] = assay: Adrenal Uptake was determined on day 14 after iv administration into rat; assay type: functional, organism-based; in short: as §2
Rattus norvegicus [10] = assay: Adrenal Uptake was determined on day 21 after iv administration into rat; assay type: functional, organism-based; in short: as §2
Rattus norvegicus [11] = assay: Adrenal Uptake was determined on day 3 after iv administration into rat; assay type: functional, organism-based; in short: as §2
Rattus norvegicus [12] = assay: Adrenal Uptake was determined on day 7 after iv administration into rat; assay type: functional, organism-based; in short: as §2
[13] = It is the ratio of adrenal to blood measured on day 21 after iv administration in rat.; assay type: functional, organism-based
In short: (§3)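 Female rats received an intravenous injection of the tin-117m-labeled steroid. Adrenal/blood and adrenal/liver ratios were calculated from percent dose per gram of tissue at the stated day after injection.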

[14] = It is the ratio of adrenal to blood measured on day1 after iv administration in rat.; assay type: functional, organism-based; in short: as §3
[15] = It is the ratio of adrenal to blood measured on day 14 after iv administration in rat.; assay type: functional, organism-based; in short: as §3
[16] = It is the ratio of adrenal to blood measured on day 3 after iv administration in rat.; assay type: functional, organism-based; in short: as §3
[17] = It is the ratio of adrenal to blood measured on day 7 after iv administration in rat.; assay type: functional, organism-based; in short: as §3
[18] = It is the ratio of adrenal to liver measured on day 14 after iv administration in rat.; assay type: functional, organism-based; in short: as §3
[19] = It is the ratio of adrenal to liver measured on day 21 after iv administration in rat.; assay type: functional, organism-based; in short: as §3
[20] = It is the ratio of adrenal to liver measured on day 3 after iv administration in rat.; assay type: functional, organism-based; in short: as §3
[21] = It is the ratio of adrenal to liver measured on day 7 after iv administration in rat.; assay type: functional, organism-based; in short: as §3
[22] = It is the ratio of adrenal to liver measured on day1 after iv administration in rat.; assay type: functional, organism-based; in short: as §3
Rattus norvegicus [23] = assay: Tested for distribution of radioactivity in female rat tissue at 14d ay after intravenous administration in blood; assay type: ADME, organism-based; conditions: in vivo
In short: (§4)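 Rat tissue distribution followed intravenous injection of the tin-117m-labeled steroid into female rats. Adrenals, blood, kidneys, liver and ovaries were counted at the stated day. Values are percent dose/gram, given as the mean and range for three female rats.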

Rattus norvegicus [24] = assay: Tested for distribution of radioactivity in female rat tissue at 14d ay after intravenous administration in kidney; assay type: ADME, organism-based; conditions: in vivo; in short: as §4
Rattus norvegicus [25] = assay: Tested for distribution of radioactivity in female rat tissue at 14d ay after intravenous administration in liver; assay type: ADME, organism-based; conditions: in vivo; in short: as §4
Rattus norvegicus [26] = assay: Tested for distribution of radioactivity in female rat tissue at 14d ay after intravenous administration in ovaries; assay type: ADME, organism-based; conditions: in vivo; in short: as §4
Rattus norvegicus [27] = assay: Tested for distribution of radioactivity in female rat tissue at 3 day after intravenous administration in ovaries; assay type: ADME, organism-based; conditions: in vivo, 72 h; in short: as §4
Rattus norvegicus [28] = assay: Tested for distribution of radioactivity in female rat tissue at 7 day after intravenous administration in adrenal; assay type: ADME, organism-based; conditions: in vivo, 168 h; in short: as §4
Rattus norvegicus [29] = assay: Tested for distribution of radioactivity in female rat tissue at 7 day after intravenous administration in blood; assay type: ADME, organism-based; conditions: in vivo, 168 h; in short: as §4
Rattus norvegicus [30] = assay: Tested for distribution of radioactivity in female rat tissue at 7 day after intravenous administration in kidney; assay type: ADME, organism-based; conditions: in vivo, 168 h; in short: as §4
Rattus norvegicus [31] = assay: Tested for distribution of radioactivity in female rat tissue at 7 day after intravenous administration in liver; assay type: ADME, organism-based; conditions: in vivo, 168 h; in short: as §4
Rattus norvegicus [32] = assay: Tested for distribution of radioactivity in female rat tissue at 7 day after intravenous administration in ovaries; assay type: ADME, organism-based; conditions: in vivo, 168 h; in short: as §4
Rattus norvegicus [33] = assay: Tested for distribution of radioactivity in female rat tissue at 21 day after intravenous administration in adrenal; assay type: ADME, organism-based; conditions: in vivo, 504 h; in short: as §4
Rattus norvegicus [34] = assay: Tested for distribution of radioactivity in female rat tissue at 21 day after intravenous administration in blood; assay type: ADME, organism-based; conditions: in vivo, 504 h; in short: as §4
Rattus norvegicus [35] = assay: Tested for distribution of radioactivity in female rat tissue at 21 day after intravenous administration in kidney; assay type: ADME, organism-based; conditions: in vivo, 504 h; in short: as §4
Rattus norvegicus [36] = assay: Tested for distribution of radioactivity in female rat tissue at 21 day after intravenous administration in ovaries; assay type: ADME, organism-based; conditions: in vivo, 504 h; in short: as §4
Rattus norvegicus [37] = assay: Tested for distribution of radioactivity in female rat tissue at 14d ay after intravenous administration in adrenal; assay type: ADME, organism-based; conditions: in vivo; in short: as §4
Rattus norvegicus [38] = assay: Tested for distribution of radioactivity in female rat tissue at 3 day after intravenous administration in adrenal; assay type: ADME, organism-based; conditions: in vivo, 72 h; in short: as §4
Rattus norvegicus [39] = assay: Tested for distribution of radioactivity in female rat tissue at 3 day after intravenous administration in blood; assay type: ADME, organism-based; conditions: in vivo, 72 h; in short: as §4
Rattus norvegicus [40] = assay: Tested for distribution of radioactivity in female rat tissue at 3 day after intravenous administration in liver; assay type: ADME, organism-based; conditions: in vivo, 72 h; in short: as §4
Rattus norvegicus [41] = assay: Tested for distribution of radioactivity in female rat tissue at 3 day after intravenous administration in kidney; assay type: ADME, organism-based; conditions: in vivo, 72 h; in short: as §4

With `CC(C)[Te]CCC(C)C1CC[C@H]2[C@@H]3CC[C@H]4CC(O)CCC4(C)[C@H]3CCC12C` (some centres not stated) the Dose (Homo sapiens [1]) was 98 rd mCi-1, the Dose (Homo sapiens [2]) was 1.6 rd mCi-1 and the Dose (Homo sapiens [3]) was 1.3 rd mCi-1. It also gave a Dose (Homo sapiens [4]) of 8 rd mCi-1, a Dose (Homo sapiens [5]) of 1.4 rd mCi-1 and a Dose (Homo sapiens [6]) of 0.8 rd mCi-1.
Work on `CC(C)[Te]CCCC(C)C1CCC2C3CC=C4CC(O)CCC4(C)C3CCC12C` (configuration not stated) yielded a Dose (Homo sapiens [1]) of 210 rd mCi-1, a Dose (Homo sapiens [2]) of 2 rd mCi-1 and a Dose (Homo sapiens [3]) of 1.9 rd mCi-1. It also gave a Dose (Homo sapiens [4]) of 13 rd mCi-1, a Dose (Homo sapiens [5]) of 34 rd mCi-1 and a Dose (Homo sapiens [6]) of 1.4 rd mCi-1.
For Stannanyl complex [listing 1 of 2 here], the Dose (Homo sapiens [1]) was 83 rd mCi-1, the Dose (Homo sapiens [7]) was 0.77 rd mCi-1 and the Dose (Homo sapiens [2]) was 5.3 rd mCi-1. The Dose (Homo sapiens [3]) was 4.1 rd mCi-1, the Dose (Homo sapiens [4]; Female gonad) was 4.4 rd mCi-1 and the Dose (Homo sapiens [5]) was 7.7 rd mCi-1. For the same compound, the Adrenal uptake (Rattus norvegicus [8]) was 2.51, the Adrenal uptake (Rattus norvegicus [9]) was 0.34 and the Adrenal uptake (Rattus norvegicus [10]) was 0.16. The Adrenal uptake (Rattus norvegicus [11]) was 2.86, the Adrenal uptake (Rattus norvegicus [12]) was 1.1 and the Ratio [13] was 23.3. It also gave a Ratio [14] of 33.7, a Ratio [15] of 49.7 and a Ratio [16] of 63.6. For the same compound, the Ratio [17] was 102, the Ratio [18] was 37.3 and the Ratio [19] was 16.6. The Ratio [20] was 23.9, the Ratio [21] was 44 and the Ratio [22] was 9.1.
In the case of Stannanyl complex [listing 2 of 2 here], the Dose/g (Rattus norvegicus [23]) is reported as 0.15%, the Dose/g (Rattus norvegicus [24]) is reported as 0.38% and the Dose/g (Rattus norvegicus [25]) is reported as 0.2%. For the same compound, the Dose/g (Rattus norvegicus [26]) was 2.53%, the Dose/g (Rattus norvegicus [27]) was 10.99% and the Dose/g (Rattus norvegicus [28]) was 19.37%. The Dose/g (Rattus norvegicus [29]) was 0.19%, the Dose/g (Rattus norvegicus [30]) was 0.54% and the Dose/g (Rattus norvegicus [31]) was 0.44%. For the same compound, the Dose/g (Rattus norvegicus [32]) was 4.9%, the Dose/g (Rattus norvegicus [33]) was 2.33% and the Dose/g (Rattus norvegicus [34]) was 0.1%. The Dose/g (Rattus norvegicus [35]) was 0.26%, the Dose/g (Rattus norvegicus [36]) was 1.26% and the Dose/g (Rattus norvegicus [37]) was 7.46%. The Dose/g (Rattus norvegicus [38]) was 50.88%, the Dose/g (Rattus norvegicus [39]) was 0.8% and the Dose/g (Rattus norvegicus [40]) was 2.13%. The Dose/g (Rattus norvegicus [41]) was 0.79%.
